Experimental data gathered from unrelated publications.
Lines come from different studies, so protocols differ.
Target: Serine/threonine-protein kinase TAO3 (TAOK3, Homo sapiens, UniProt Q9H2K8)
Residues used in one study (Q9H2K8 1-898): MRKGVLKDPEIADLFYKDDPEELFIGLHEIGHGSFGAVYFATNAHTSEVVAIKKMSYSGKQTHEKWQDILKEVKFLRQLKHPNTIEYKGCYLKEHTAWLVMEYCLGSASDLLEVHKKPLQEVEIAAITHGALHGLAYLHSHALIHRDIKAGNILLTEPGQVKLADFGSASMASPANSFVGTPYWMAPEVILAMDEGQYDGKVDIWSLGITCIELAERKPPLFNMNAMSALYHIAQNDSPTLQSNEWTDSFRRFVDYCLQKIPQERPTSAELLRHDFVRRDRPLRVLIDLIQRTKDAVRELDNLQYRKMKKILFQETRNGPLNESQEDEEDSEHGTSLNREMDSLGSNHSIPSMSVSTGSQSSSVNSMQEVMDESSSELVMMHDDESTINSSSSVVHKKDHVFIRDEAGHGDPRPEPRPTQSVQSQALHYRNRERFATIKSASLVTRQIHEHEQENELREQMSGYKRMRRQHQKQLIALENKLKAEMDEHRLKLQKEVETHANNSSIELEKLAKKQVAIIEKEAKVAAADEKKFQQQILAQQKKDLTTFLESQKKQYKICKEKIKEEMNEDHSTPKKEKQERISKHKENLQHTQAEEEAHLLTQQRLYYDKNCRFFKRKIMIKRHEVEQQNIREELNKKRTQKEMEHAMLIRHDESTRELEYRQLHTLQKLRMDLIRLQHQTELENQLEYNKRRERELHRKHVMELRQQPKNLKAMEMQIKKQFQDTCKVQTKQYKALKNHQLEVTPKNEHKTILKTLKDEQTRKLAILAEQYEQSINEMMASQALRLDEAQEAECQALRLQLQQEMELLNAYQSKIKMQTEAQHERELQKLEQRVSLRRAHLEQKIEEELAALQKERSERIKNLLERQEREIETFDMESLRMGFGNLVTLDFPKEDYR

| SMILES | read-out | method | concentration | remaining binding [%] |
| --- | --- | --- | --- | --- |
| N[C@H]1CCN(c2nccc(-c3cnn4ncccc34)n2)C1 | binding |  | 1 µM | 100 |
| CNC(=O)[C@@H]1CC[C@@H](n2c(-c3ccc4cnccc4c3)nc3ccc(C(=O)NCc4cccc(C(N)=O)c4)cc32)C1 | binding | competition with immobilised ligand | 1 µM | 93 |
| COc1ncc2cc3ccccc3nc2c1C#N | cell-free assay | competition with immobilised ligand | 5 µM | 100 |
| c1ccc(N2CCN(Cc3nc4ccccc4[nH]3)CC2)nc1 | binding | competition with immobilised ligand | 1 µM | 86 |
| C[C@H]1CCN(c2nccc(-c3cnn4ncccc34)n2)C1 | binding |  | 1 µM | 86 |
| Cc1cnc(Nc2ccc(C(=O)N3CCC(N4CCCC4)CC3)cc2)nc1-c1cc2ccccc2s1 | binding | competition with immobilised ligand | 1 µM | 77 |
| FC(F)(F)Oc1cccc(-c2cnc3ccc(-c4ccncc4)nn23)c1 | binding | competition with immobilised ligand | 5 µM | 72 |
| CC1=C(C#N)[C@@H](c2ccc3[nH]nc(C)c3c2)C(C#N)=C(c2ccc(Cl)cc2)N1 | cell-free assay | competition with immobilised ligand | 1 µM | 100 |
| CN(C)c1nccc(-c2cnc3ncccn23)n1 | binding |  | 1 µM | 68 |
| C=CC(=O)N1CCC(C(=O)NCC(=O)N2CCN(c3nc(-c4cnc(N)nc4C(F)F)nc(N4CCOCC4)n3)CC2)CC1 | binding | competition with immobilised ligand | 1 µM | 77 |
| O=C1CCc2cc(Nc3cc(OC4CCOCC4)c([N+](=O)[O-])cc3Cl)ccc2N1 | cell-free assay | competition with immobilised ligand | 1 µM | 81 |
| CN(C)c1ncc(F)c(-c2cnn3ncccc23)n1 | binding |  | 1 µM | 78 |
| Cc1cc(NC(=O)c2cccc(S(F)(F)(F)(F)F)c2)cc(-n2ccn3nc(-c4cccnc4)cc23)c1 | cell-free assay | competition with immobilised ligand | 1 µM | 100 |
| COc1cnc(Nc2cccc(S(N)(=O)=O)c2)nc1N1CCN(c2ccccc2)C(=O)C1 | binding | competition with immobilised ligand | 1 µM | 93 |
| CS(=O)(=O)c1cc(C2(NC(=O)c3cncc4c3cnn4-c3ccc(F)cc3)CC2)ccn1 | cell-free assay | competition with immobilised ligand | 1 µM | 97 |
| Cc1cnn2ncc(-c3ccnc(N(C)C)n3)c2c1 | binding |  | 1 µM | 91 |
| C[C@H](c1ccnc(Nc2nc3ccc(-c4cc(N(C)C)ncn4)cc3[nH]2)c1)N1CCN(C(=O)CC(F)(F)F)CC1 | cell-free assay | competition with immobilised ligand | 0.1 µM | 41 |
| O=C(NCCCN1CCOCC1)c1ccc(Nc2nccc(-c3cc4ccccc4s3)n2)cc1 | binding | competition with immobilised ligand | 1 µM | 82 |
| Nc1cnc(N2CCc3cc(S(=O)(=O)Nc4c(F)cc(Cl)cc4F)cc(N4CCCC4=O)c32)nc1 | cell-free assay | competition with immobilised ligand | 1 µM | 70 |
| CN(c1nccc(-c2cnn3ncccc23)n1)C1CC1 | binding |  | 1 µM | 54 |
| O=C(c1ccc(Nc2ncc(Cl)c(-c3cc4ccccc4s3)n2)cc1)N1CCC(N2CCCC2)CC1 | binding | competition with immobilised ligand | 1 µM | 68 |
| O=C(Nc1c[nH]nc1C(=O)NC1CCNCC1)c1cc(F)cc(F)c1 | binding | competition with immobilised ligand | 1 µM | 70 |
